Source: paper PMC7787346 (Clinical cancer research : an official journal of the …, 2019)
Entries after “also recorded” stand apart in the source; their conditions may differ.

How the values were obtained:
[1] = test system: patients with previously untreated poor-risk AML; assay type: in vivo
[2] = test system: AML cell lines and AML patient cells; test: Preclinical combination studies of selinexor and daunorubicin; assay type: cell-based; conditions: Supplementary Figs. S1 and S2, Supplementary Table S1
[3] = test system: pediatric patients with relapsed or refractory acute leukemia; conditions: selinexor plus fludarabine and cytarabine; cited from earlier work
gated CD34+ cells = test: Ex vivo sensitivity of patient bone marrow MNCs, flow cytometry for apoptosis; assay type: cell-based, human
Procedure, shortened: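 Screening bone marrow aspirates were Ficoll-enriched for mononuclear cells and plated at 3 million cells per mL. Cells were incubated 20 hours with titrated test compound, alone or combined with 40 µmol/L cytarabine or 1 µmol/L daunorubicin. Apoptosis (active caspase-3) was measured by flow cytometry on gated CD34+ cells. Of 10 samples, 2 were excluded for low viability or <5% CD34+ cells, leaving 8.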

[4] = Plasma pharmacokinetics of selinexor; assay type: in vivo, human; conditions: for Tmax / AUC(0-t) / Cmax: human, plasma; for AUC(0-t): AUC0–8h
[5] = test system: patients with previously untreated poor-risk AML; test: G-banding cytogenetic analysis of bone marrow aspirates at follow-up; assay type: in vivo, human
Procedure, shortened: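 G-banding cytogenetics was done on each patient's bone marrow aspirate at diagnosis and, for most patients, at response assessment. Marrow aspirations and biopsies for response were taken between days 28 and 72 after induction or reinduction: daunorubicin/cytarabine 7+3 (or 5+2) plus oral test compound at 60 or 80 mg.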

[6] = test system: patients with previously untreated poor-risk AML; test: Phase I trial of selinexor plus 7+3: response; assay type: in vivo, human; conditions: for Median overall survival: 95% CI 3.74–NR
[7] = treatment failure (n = 9), baseline 1, 5 not assessed
[8] = 16 response eligible patients, poor-risk by NCCN criteria
[9] = 19 patients evaluable for response

O=C(/C=C\n1cnc(-c2cc(C(F)(F)F)cc(C(F)(F)F)c2)n1)NNc1cnccn1 [selinexor]
Patients who died during the treatment or follow-up phases ([1]; 21 patients, majority related to relapsed or refractory AML): 62% | Grade 3/4 nonhematologic TEAE sepsis ([1]; grade 3/4, selinexor + 7+3, 21 patients): 14% | Median time to a platelet count ≥50,000 ([1]; human, in vivo): 35 days | Median time to absolute neutrophil count (ANC) ≥500 ([1]; human, in vivo): 26 days | Patients with at least one grade 3/4 AE ([1]; human, in vivo): 95% | Only grade 3 AE during maintenance therapy ([1]; in vivo): fatigue | Patients who experienced at least 1 TEAE ([1]; in vivo): Every patient | Patients who experienced diarrhea or hyponatremia ([1]; in vivo): None | Interaction between selinexor and daunorubicin [2]: strong synergistic interactions; also recorded: strong synergy | Patients who tested negative for measurable residual disease [3]: 5 patients | Synergy between selinexor and daunorubicin (gated CD34+ cells; titrated selinexor with 1 µmol/L daunorubicin, patient samples ex vivo): no synergy | Effects of the combination on apoptosis (gated CD34+ cells; titrated selinexor with 40 µmol/L cytarabine or 1 µmol/L daunorubicin): additive | Exposure (based on AUC) on days 1 and 15 ([4]; day 1 versus day 15): similar | Tmax ([4]; oral, Mean Tmax, day 15, delayed absorption): 4 h | AUC(0-t) ([4]; po, 60 mg, selinexor 60 mg oral, day 1, 4 patients): 1850 ± 972 ng·h/mL | AUC(0-t) ([4]; po, 60 mg, selinexor 60 mg oral, day 15, 3 patients): 1710 ± 1030 ng·h/mL | Cmax ([4]; po, 60 mg, Cmax, selinexor 60 mg oral, day 1, 4 patients): 457 ± 196 ng/mL | Cmax ([4]; po, 60 mg, Cmax, selinexor 60 mg oral, day 15, 3 patients): 392 ± 290 ng/mL | Cmax ([4]; po, 60 mg, Mean Cmax, selinexor 60 mg oral, day 1, 4 patients): 1030 nM | Tmax ([4]; po, 60 mg, Tmax, selinexor 60 mg oral, day 1, 4 patients): 2 ± 3.2 h | Tmax ([4]; po, 60 mg, Tmax, selinexor 60 mg oral, day 15, 3 patients): 4 ± 1.2 h | AUC(0-t) ([4]; po, 80 mg, selinexor 80 mg oral, day 1, 17 patients): 2590 ± 1110 ng·h/mL | AUC(0-t) ([4]; po, 80 mg, selinexor 80 mg oral, day 15, 13 patients): 2100 ± 1080 ng·h/mL | Cmax ([4]; po, 80 mg, Cmax, selinexor 80 mg oral, day 1, 17 patients): 601 ± 302 ng/mL | Cmax ([4]; po, 80 mg, Cmax, selinexor 80 mg oral, day 15, 13 patients): 482 ± 288 ng/mL | Cmax ([4]; po, 80 mg, Mean Cmax, selinexor 80 mg oral, day 1, 17 patients): 1360 nM | Tmax ([4]; po, 80 mg, Tmax, selinexor 80 mg oral, day 1, 17 patients): 2 ± 2.2 h | Tmax ([4]; po, 80 mg, Tmax, selinexor 80 mg oral, day 15, 13 patients): 4 ± 2.5 h | AUC0–8h ([4]; selinexor 60 mg oral, day 1, 4 patients): 1,853 ng/h/mL | AUC0–8h ([4]; selinexor 80 mg oral, day 1, 17 patients): 2,590 ng/h/mL | Cytogenetics at follow-up: Chr 5 abnormalities ([5]; responders (n = 10), baseline 0): 0 no. | Cytogenetics at follow-up: Chr 7 abnormalities ([5]; responders (n = 10), baseline 1): 1 no. | Cytogenetics at follow-up: Other Chr abnormalities ([5]; responders (n = 10), baseline 2): 0 no. | Cytogenetics at follow-up: Complex ([5]; responders (n = 10), baseline 3): 1 no. | Cytogenetics at follow-up: Diploid ([5]; responders (n = 10), baseline 4): 8 no. | Cytogenetics at follow-up: Chr 7 abnormalities ([5]; treatment failure (n = 9), baseline 0, 5 not assessed): 0 no. | Cytogenetics at follow-up: Chr 5 abnormalities [5, 7]: 1 no. | Cytogenetics at follow-up: Other Chr abnormalities [5, 7]: 0 no. | Cytogenetics at follow-up: Diploid ([5]; treatment failure (n = 9), baseline 3, 5 not assessed): 2 no. | Cytogenetics at follow-up: Complex ([5]; treatment failure (n = 9), baseline 4, 5 not assessed): 1 no. | CRi after second induction ([6]; 6 patients who received a second induction (selinexor + 5+2)): 17% | CR/CRi rate ([6]; 7 evaluable patients with TP53 mutation at diagnosis (6 with complex karyotype)): 43% | Median OS ([6]; 10 responding patients, median follow-up 28.9 months): not reached | CR/CRi rate ([6]; 16 evaluable patients treated at the RP2D (80 mg)): 50% | CR/CRi rate [6, 8]: 50% | Treatment failures [6, 8]: 50% | Evaluable patients alive at 12 months (12-month OS) ([6]; 19 evaluable patients): 47.4% | Median overall survival ([6]; 19 evaluable patients, median follow-up 26.9 months): 10.3 months | CR/CRi rate (overall response rate) [6, 9]: 53% | Patients who achieved CR [6, 9]: 42% | Patients who achieved CRi [6, 9]: 11% | Treatment failures due to refractory AML [6, 9]: 47% | CR ([6]; age ≥60, n = 16): 7 (44) no. (%) | CR + CRi ([6]; age ≥60, n = 16): 9 (56) no. (%) | CRi ([6]; age ≥60, n = 16): 2 (13) no. (%) | Treatment failure ([6]; age ≥60, n = 16): 7 (44) no. (%) | CR ([6]; age ≥70, n = 8): 3 (38) no. (%) | CR + CRi ([6]; age ≥70, n = 8): 3 (38) no. (%) | CRi ([6]; age ≥70, n = 8): 0 (0) no. (%) | Patients alive at median follow-up ([6]; all 21 patients, median follow-up 28.9 months): 38% | Median overall survival ([6]; entire cohort, n = 21): 10.3 months | CR ([6]; evaluable patients, n = 19): 8 (42.1) no. (%) | CR + CRi ([6]; evaluable patients, n = 19): 10 (52.6) no. (%) | CRi ([6]; evaluable patients, n = 19): 2 (10.5) no. (%) | Treatment failure ([6]; evaluable patients, n = 19): 9 (47.4) no. (%) | Responders alive ([6]; median follow-up of 28.9 months): 60% | Responding patients who remained in CR/CRi ([6]; median follow-up of over 2 years, all underwent allogeneic stem cell transplant in first remission): 5 of 10 | CR/CRi rate ([6]; patients who had previously received a hypomethylating agent (8 patients)): 13% | CR ([6]; prior HMA, n = 8): 1 (13) no. (%) | CR + CRi ([6]; prior HMA, n = 8): 1 (13) no. (%) | CRi ([6]; prior HMA, n = 8): 0 (0) no. (%) | Treatment failure ([6]; prior HMA, n = 8): 7 (87) no. (%) | CR ([6]; sAML, n = 12): 3 (25) no. (%) | CR + CRi ([6]; sAML, n = 12): 4 (33) no. (%) | CRi ([6]; sAML, n = 12): 1 (8) no. (%) | Treatment failure ([6]; sAML, n = 12): 8 (67) no. (%)
